Assay results from ChEMBL document CHEMBL1165965, “Synthesis and structure-activity relationships of 1,2,3,4-tetrahydropyrido[2,3-b]pyrazines as potent and selective inhibitors of the anaplastic lymphoma kinase” (Bioorg Med Chem, 2010).

Columns and labels:
[1] = molecular target: Insulin-like growth factor 1 receptor (Homo sapiens) (UniProt P08069); test: Inhibition of IGF1R at 1 uM
Summary of the method: (§1)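 Single-concentration screen on the Ambit KINOMEscan platform, run against a panel of 250–400 kinases. Per-kinase inhibition was also summarized as S(90), the fraction of kinases inhibited by more than 90%.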

[2] = molecular target: Ephrin type-A receptor 7 (Homo sapiens) (UniProt Q15375); test: Inhibition of EPHA7 at 1 uM
Summary of the method: (§2)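 Single-concentration screen using Ambit Bioscience KINOMEscan technology across a panel of 250–400 kinases. Per-kinase inhibition from this screen was summarized as S(90), the fraction of kinases inhibited by more than 90%.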

[3] = molecular target: T1, Receptor-interacting serine/threonine-protein kinase 1 (Homo sapiens) (UniProt Q13546); test: Inhibition of RIPK1 at 1 uM
T1 sequence (whole entry): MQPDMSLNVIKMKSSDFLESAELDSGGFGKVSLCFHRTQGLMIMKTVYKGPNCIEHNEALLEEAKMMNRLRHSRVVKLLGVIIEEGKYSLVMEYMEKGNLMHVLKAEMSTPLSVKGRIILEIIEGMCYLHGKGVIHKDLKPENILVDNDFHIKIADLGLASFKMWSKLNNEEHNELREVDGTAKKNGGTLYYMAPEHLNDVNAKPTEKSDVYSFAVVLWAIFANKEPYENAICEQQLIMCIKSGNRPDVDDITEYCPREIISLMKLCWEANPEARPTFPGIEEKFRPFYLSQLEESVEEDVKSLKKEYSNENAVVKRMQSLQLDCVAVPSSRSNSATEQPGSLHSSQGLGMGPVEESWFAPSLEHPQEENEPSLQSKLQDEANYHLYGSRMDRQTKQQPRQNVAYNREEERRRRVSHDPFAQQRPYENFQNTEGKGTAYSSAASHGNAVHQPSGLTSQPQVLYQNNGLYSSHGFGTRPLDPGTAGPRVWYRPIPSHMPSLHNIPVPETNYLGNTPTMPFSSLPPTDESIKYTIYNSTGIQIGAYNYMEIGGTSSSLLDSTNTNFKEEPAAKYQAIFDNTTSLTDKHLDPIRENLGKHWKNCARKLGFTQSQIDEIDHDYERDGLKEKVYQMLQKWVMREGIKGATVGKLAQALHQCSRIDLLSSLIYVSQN

[4] = molecular target: T2, Cyclin-dependent kinase-like 2 (Homo sapiens) (UniProt Q92772); test: Inhibition of CDKL2 at 1 uM
T2 sequence (whole entry): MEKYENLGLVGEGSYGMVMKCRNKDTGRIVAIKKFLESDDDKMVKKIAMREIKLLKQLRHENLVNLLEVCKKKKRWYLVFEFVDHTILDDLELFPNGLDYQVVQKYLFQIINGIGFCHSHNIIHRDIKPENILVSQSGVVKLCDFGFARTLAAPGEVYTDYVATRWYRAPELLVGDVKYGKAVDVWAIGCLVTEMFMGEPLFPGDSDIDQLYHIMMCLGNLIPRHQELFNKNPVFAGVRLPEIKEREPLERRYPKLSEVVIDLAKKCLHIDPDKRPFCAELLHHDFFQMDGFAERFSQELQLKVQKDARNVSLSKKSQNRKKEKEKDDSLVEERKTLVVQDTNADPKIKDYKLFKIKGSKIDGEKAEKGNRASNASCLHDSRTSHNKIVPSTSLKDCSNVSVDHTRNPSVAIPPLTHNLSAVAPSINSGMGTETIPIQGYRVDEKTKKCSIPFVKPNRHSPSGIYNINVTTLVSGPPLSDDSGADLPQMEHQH

[5] = system: Tyrosine-protein kinase ABL1 (Homo sapiens), P00519 [E255K]; test: Inhibition of ABL1 E255K mutant at 1 uM
Summary of the method: (§3)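 Ambit KINOMEscan screen at a single concentration across a 250–400 kinase panel, recorded as percent inhibition. Selectivity was expressed as S(90), the fraction of kinases inhibited >90%.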

[6] = system: Mast/stem cell growth factor receptor Kit (Homo sapiens), P10721 [V559D,T670I]; test: Inhibition of KIT V559D,T670I mutant at 1 uM; summary of the method: as §1
[7] = system: Phosphatidylinositol 4,5-bisphosphate 3-kinase catalytic subunit alpha isoform (Homo sapiens), P42336 [Q546K]; test: Inhibition of PIK3CA Q546K mutant at 1 uM
[8] = molecular target: Receptor tyrosine-protein kinase erbB-4 (Homo sapiens) (UniProt Q15303); test: Inhibition of ERBB4 at 1 uM; summary of the method: as §2
[9] = molecular target: Epidermal growth factor receptor (Homo sapiens) (UniProt P04626+P00533+Q15303+P21860); test: Inhibition of EGFR L747-T751del, Sins mutant at 1 uM; format: protein assay; summary of the method: as §2
[10] = system: Tyrosine-protein kinase ABL1 (Homo sapiens), P00519 [F317I]; test: Inhibition of ABL1 F317I mutant at 1 uM
[11] = molecular target: Insulin receptor (Homo sapiens) (UniProt P06213); test: Inhibition of INSR at 1 uM; summary of the method: as §1
[12] = molecular target: T3, Serine/threonine-protein kinase BRSK2 (Homo sapiens) (UniProt Q8IWQ3); test: Inhibition of BRSK2 at 1 uM; summary of the method: as §3
T3 sequence (whole entry): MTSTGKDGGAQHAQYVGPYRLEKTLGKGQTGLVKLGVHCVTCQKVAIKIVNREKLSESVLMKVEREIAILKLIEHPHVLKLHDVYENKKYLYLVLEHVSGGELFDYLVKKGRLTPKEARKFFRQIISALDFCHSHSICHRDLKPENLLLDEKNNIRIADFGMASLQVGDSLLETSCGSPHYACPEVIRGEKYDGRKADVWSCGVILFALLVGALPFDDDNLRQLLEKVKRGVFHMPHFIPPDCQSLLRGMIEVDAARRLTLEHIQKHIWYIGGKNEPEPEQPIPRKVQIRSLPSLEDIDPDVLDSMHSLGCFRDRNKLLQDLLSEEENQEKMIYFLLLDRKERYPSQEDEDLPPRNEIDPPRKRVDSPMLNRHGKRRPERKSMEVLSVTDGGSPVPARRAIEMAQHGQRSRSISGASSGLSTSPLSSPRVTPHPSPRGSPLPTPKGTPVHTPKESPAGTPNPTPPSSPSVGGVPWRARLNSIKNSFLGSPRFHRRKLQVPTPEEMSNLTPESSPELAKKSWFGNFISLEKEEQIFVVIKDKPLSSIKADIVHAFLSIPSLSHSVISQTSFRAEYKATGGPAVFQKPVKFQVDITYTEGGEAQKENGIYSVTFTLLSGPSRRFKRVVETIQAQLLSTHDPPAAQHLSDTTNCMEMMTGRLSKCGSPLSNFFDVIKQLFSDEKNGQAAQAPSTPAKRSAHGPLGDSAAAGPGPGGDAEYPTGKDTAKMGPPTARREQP

[13] = system: Mast/stem cell growth factor receptor Kit (Homo sapiens), P10721 [D816V]; test: Inhibition of KIT D816V mutant at 1 uM; summary of the method: as §1
[14] = system: Tyrosine-protein kinase ABL1 (Homo sapiens), P00519 [M351T]; test: Inhibition of ABL1 M351T mutant at 1 uM; summary of the method: as §3

Measured: inhibition

Receptor tyrosine-protein kinase erbB-4 (Homo sapiens), sequence (Q15303 whole entry): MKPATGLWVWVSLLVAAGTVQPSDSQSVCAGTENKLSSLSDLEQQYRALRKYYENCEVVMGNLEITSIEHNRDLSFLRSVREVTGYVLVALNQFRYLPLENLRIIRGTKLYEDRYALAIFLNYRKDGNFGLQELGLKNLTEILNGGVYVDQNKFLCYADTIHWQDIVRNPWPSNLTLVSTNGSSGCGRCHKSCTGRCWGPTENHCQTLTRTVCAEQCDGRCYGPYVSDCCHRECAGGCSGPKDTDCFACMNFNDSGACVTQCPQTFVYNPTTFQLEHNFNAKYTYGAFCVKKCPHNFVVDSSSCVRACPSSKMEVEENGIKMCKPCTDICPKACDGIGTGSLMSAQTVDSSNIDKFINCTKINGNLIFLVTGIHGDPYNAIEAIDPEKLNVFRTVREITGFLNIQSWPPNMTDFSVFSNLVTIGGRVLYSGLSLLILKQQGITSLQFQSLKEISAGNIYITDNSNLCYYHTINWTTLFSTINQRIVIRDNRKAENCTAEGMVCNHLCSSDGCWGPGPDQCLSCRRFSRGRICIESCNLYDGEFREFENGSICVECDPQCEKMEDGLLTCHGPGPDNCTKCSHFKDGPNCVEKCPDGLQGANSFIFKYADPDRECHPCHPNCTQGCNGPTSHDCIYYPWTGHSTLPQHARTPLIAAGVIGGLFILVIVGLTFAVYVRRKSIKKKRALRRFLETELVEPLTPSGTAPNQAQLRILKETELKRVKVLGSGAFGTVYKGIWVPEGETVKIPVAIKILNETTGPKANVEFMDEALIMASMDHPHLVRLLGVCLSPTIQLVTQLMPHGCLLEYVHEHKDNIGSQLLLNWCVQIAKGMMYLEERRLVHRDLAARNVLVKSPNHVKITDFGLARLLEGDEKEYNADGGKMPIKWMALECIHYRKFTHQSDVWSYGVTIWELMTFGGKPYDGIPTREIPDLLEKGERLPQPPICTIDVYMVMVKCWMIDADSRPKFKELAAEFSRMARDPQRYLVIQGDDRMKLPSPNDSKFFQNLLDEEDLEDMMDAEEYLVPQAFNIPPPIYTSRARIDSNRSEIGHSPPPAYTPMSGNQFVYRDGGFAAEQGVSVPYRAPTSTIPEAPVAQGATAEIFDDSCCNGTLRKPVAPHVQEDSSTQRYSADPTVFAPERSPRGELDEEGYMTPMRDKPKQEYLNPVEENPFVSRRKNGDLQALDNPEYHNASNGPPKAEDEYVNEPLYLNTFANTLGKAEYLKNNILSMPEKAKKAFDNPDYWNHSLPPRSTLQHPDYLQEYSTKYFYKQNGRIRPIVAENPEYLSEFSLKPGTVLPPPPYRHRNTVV
Mast/stem cell growth factor receptor Kit (Homo sapiens), P10721 [D816V], sequence (P10721 whole entry D816V): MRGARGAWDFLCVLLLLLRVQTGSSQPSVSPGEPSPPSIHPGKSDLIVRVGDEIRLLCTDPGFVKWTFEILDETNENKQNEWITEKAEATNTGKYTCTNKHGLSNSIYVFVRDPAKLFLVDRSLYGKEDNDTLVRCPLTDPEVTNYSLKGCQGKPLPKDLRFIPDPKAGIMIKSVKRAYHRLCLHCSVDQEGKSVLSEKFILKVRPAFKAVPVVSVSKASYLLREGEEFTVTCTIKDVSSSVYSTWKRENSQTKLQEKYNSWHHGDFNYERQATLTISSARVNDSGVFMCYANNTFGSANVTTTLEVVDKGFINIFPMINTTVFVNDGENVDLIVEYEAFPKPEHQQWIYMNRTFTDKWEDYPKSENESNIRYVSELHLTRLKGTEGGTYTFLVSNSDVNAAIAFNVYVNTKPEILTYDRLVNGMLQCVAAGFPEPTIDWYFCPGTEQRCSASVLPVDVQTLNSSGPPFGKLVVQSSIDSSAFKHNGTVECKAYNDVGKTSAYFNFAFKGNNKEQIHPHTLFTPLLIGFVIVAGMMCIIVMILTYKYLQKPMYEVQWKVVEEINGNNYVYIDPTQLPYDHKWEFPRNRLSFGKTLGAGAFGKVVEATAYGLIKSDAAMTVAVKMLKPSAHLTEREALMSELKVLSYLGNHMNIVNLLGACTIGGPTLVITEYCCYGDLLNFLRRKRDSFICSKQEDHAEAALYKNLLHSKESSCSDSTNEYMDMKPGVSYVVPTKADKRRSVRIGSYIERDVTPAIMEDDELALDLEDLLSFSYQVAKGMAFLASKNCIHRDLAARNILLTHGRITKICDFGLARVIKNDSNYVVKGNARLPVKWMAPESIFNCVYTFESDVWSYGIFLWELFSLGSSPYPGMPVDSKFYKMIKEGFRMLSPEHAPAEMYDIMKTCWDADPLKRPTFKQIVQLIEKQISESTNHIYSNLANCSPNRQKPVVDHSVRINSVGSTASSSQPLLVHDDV
Insulin receptor (Homo sapiens), sequence (P06213 28-758 limits assumed): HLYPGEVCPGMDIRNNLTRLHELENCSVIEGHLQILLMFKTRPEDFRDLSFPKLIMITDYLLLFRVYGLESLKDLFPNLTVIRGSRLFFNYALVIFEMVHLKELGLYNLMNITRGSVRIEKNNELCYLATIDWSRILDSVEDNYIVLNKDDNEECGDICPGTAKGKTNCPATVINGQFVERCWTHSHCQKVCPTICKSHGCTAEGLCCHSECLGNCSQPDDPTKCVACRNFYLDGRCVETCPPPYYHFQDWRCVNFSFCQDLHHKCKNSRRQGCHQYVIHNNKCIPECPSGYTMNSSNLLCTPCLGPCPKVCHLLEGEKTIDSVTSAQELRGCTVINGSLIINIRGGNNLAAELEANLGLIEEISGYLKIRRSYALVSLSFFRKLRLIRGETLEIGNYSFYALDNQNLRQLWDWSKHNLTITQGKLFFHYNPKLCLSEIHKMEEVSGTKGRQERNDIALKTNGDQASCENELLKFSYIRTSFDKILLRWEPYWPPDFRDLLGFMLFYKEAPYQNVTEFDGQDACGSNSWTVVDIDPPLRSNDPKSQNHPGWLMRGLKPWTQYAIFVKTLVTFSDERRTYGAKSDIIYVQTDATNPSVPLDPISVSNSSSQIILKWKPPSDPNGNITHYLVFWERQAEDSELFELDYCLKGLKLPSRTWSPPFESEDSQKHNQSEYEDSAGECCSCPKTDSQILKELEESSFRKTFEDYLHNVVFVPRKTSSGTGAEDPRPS
Insulin receptor (Homo sapiens), sequence (P06213 763-1382 limits assumed): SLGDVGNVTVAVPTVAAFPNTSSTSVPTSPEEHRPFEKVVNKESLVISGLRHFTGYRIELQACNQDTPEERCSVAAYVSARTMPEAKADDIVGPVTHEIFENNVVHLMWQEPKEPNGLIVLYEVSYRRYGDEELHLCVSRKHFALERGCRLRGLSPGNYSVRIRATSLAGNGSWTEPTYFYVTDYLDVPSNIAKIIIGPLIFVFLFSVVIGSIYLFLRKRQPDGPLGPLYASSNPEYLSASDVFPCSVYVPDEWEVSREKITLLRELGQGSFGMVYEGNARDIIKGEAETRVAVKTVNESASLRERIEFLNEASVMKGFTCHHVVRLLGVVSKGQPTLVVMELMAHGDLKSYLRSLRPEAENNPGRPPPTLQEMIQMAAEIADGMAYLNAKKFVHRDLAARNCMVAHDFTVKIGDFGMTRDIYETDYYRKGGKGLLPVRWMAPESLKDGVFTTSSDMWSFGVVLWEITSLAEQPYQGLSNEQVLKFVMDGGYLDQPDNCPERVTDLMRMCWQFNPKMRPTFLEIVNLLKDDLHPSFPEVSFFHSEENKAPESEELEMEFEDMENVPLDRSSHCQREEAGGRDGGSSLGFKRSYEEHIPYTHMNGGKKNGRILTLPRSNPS
Phosphatidylinositol 4,5-bisphosphate 3-kinase catalytic subunit alpha isoform (Homo sapiens), P42336 [Q546K], sequence (P42336 whole entry Q546K, canonical isoform): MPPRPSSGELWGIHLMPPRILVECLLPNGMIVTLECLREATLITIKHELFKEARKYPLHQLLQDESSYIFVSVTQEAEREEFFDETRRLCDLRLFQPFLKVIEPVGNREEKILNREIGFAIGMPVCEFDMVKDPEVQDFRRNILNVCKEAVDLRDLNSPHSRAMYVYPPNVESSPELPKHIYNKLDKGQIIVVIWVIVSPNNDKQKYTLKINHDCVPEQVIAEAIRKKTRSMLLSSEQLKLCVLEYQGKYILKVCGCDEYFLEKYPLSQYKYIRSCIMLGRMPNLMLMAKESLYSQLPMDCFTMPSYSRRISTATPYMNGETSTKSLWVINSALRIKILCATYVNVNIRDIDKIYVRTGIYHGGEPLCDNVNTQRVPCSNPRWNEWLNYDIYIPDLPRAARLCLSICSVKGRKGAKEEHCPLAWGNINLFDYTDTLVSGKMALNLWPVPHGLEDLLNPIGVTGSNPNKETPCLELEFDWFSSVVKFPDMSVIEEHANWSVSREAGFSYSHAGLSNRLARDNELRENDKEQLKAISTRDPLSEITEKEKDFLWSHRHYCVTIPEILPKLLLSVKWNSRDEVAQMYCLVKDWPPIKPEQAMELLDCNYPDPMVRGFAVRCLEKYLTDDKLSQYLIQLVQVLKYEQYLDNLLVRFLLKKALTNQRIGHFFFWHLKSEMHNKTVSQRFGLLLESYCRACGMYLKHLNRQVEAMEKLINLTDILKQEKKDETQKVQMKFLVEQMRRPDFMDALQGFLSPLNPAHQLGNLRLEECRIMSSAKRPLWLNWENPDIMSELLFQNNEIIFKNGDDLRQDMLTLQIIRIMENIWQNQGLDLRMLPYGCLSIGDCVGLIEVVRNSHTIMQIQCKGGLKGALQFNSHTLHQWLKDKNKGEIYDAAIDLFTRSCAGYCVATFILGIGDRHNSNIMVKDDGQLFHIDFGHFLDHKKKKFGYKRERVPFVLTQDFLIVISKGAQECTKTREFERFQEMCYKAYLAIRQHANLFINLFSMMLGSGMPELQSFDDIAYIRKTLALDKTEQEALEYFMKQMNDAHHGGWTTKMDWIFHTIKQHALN
Mast/stem cell growth factor receptor Kit (Homo sapiens), P10721 [V559D,T670I], sequence (P10721 whole entry V559D/T670I, canonical isoform): as the sequence (P10721 whole entry D816V) above, with V559D, T670I, V816D counted along it

CN1CCN(c2ccc(-c3cnc4c(c3)N(Cc3cc(Cl)ccc3C(F)(F)F)CCN4)cn2)CC1
< 50%: [1] | [2] | [3] | [4] | [5] | [6] | [7] | [8] | [9] | [10] | [11] | [12] | [13] | [14]
